Data published in ChEMBL document CHEMBL1140233, “Synthesis and preliminary biological evaluation of novel pyrazolo[1,5-a]pyrazin-4(5H)-one derivatives as potential agents against A549 lung cancer cells” (Bioorg Med Chem, 2008).
The source made the active and inactive calls. The rule behind the calls is not given here.

Columns and labels:
A549 [1] = test: Growth inhibition of human A549 cells after 48 hrs by MTT assay; type: functional, cell-based; details: A549, 48 h
Procedure, shortened: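 A549 cells kept in RPMI 1640 with 10% (v/v) bovine calf serum and 80 U/ml gentamicin at 37 °C, 5% CO2, and seeded in 96-well plates at 6250/cm². They were exposed to compound at 8, 16, 32 and 64 µM for 12, 24 or 48 h. Viability was read by MTT absorbance at 570 nm and expressed as percent of untreated control (n = 3).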

A549 [2] = test: Induction of necrosis in human A549 cells at 64 uM after 48 hrs by LDH assay; type: functional, cell-based
Procedure, shortened: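 A549 cells cultured in RPMI 1640 with 10% bovine calf serum were exposed to compound at 64 µM for 48 h. LDH released into the culture medium was measured by absorbance at 340 nm on a UV–vis spectrometer and compared with untreated control cells.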

A549 [3] = test: Induction of apoptosis in human A549 cells assessed as DNA fragmentation at 16 uM after 24 hrs by acridine orange staining; type: functional, cell-based
Procedure, shortened: (§1)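 A549 cells in RPMI 1640 with 10% bovine calf serum were treated with compound at 16 or 32 µM for 24 or 48 h. They were then stained with acridine orange for 1 min at room temperature and imaged by fluorescence microscopy. Nuclear DNA fragmentation, chromatin condensation and the volume of the acidic compartment were scored by eye (n = 4).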

A549 [4] = test: Induction of apoptosis in human A549 cells assessed as DNA fragmentation at 32 uM after 24 hrs by acridine orange staining; type: functional, cell-based; procedure, shortened: as §1
A549 [5] = test: Induction of apoptosis in human A549 cells assessed as DNA fragmentation at 16 uM after 48 hrs by acridine orange staining; type: functional, cell-based; procedure, shortened: as §1
A549 [6] = test: Induction of apoptosis in human A549 cells assessed as DNA fragmentation at 32 uM after 48 hrs by acridine orange staining; type: functional, cell-based; procedure, shortened: as §1
A549 [7] = test: Induction of autophagy in human A549 cells assessed as volume of cellular acidic compartment at 32 uM by acridine orange staining; type: functional, cell-based; procedure, shortened: as §1
A549 [8] = test: Viability of human A549 cells at 32 uM after 12 hrs by MTT assay relative to control; details: A549, 12 h
A549 [9] = test: Viability of human A549 cells at 32 uM after 24 hrs by MTT assay relative to control; details: A549, 24 h
A549 [10] = test: Viability of human A549 cells at 32 uM after 48 hrs by MTT assay relative to control; details: A549, 48 h
A549 [11] = test: Viability of human A549 cells at 64 uM after 48 hrs by MTT assay relative to control; details: A549, 48 h

IC50 (A549 [1]) [µM] | Structure (SMILES) | Activity (A549 [2]) | further results
62.5 | CCCCN1CCn2nc(-c3ccc(OC)cc3)cc2C1=O | – | –
> 64 | COc1ccc(-c2cc3n(n2)CCN(Cc2ccc(Cl)nc2)C3=O)cc1 | – | –
31.5 | COc1ccc(CCN2CCn3nc(-c4ccccc4)cc3C2=O)cc1OC | inactive | –
22.3 | O=C1c2cc(-c3ccc(Cl)cc3)nn2CCN1Cc1ccccc1 | inactive | Activity (A549 [3]): inactive; Activity (A549 [4]): inactive; Activity (A549 [5]): inactive; Activity (A549 [6]): inactive; Activity (A549 [7]): Active; viability at 32 µM (A549 [8]): 78.7%; viability at 32 µM (A549 [9]): 73.6%; viability at 32 µM (A549 [10]): 39.2%; viability at 64 µM (A549 [11]): 26.5%
> 64 | CC(C)N1CCn2nc(-c3ccccc3)cc2C1=O | – | –
> 64 | COc1ccc(-c2cc3n(n2)CCN(CCc2ccc(OC)c(OC)c2)C3=O)cc1 | – | –
> 64 | O=C1c2cc(-c3ccccc3)nn2CCN1Cc1ccc(Cl)nc1 | – | –
> 64 | CCCCN1CCn2nc(-c3ccccc3)cc2C1=O | – | –
50.2 | COc1ccc(-c2cc3n(n2)CCN(Cc2ccc(C(C)(C)C)cc2)C3=O)cc1 | inactive | –
> 64 | COc1ccc(-c2cc3n(n2)CCN(Cc2ccccc2)C3=O)cc1 | – | –
> 64 | COc1ccc(CCN2CCn3nc(-c4ccc(Cl)cc4)cc3C2=O)cc1OC | – | –
> 64 | CC(C)(C)c1ccc(CN2CCn3nc(-c4ccc(Cl)cc4)cc3C2=O)cc1 | – | –
31 | CC(C)N1CCn2nc(-c3ccc(Cl)cc3)cc2C1=O | inactive | viability at 32 µM (A549 [8]): 81.4%; viability at 32 µM (A549 [9]): 75.7%; viability at 32 µM (A549 [10]): 50%; viability at 64 µM (A549 [11]): 34.6%
> 64 | CC(C)(C)c1ccc(CN2CCn3nc(-c4ccccc4)cc3C2=O)cc1 | – | –
29.8 | CCCCN1CCn2nc(-c3ccc(Cl)cc3)cc2C1=O | inactive | –
> 64 | COc1ccc(-c2cc3n(n2)CCN(C(C)C)C3=O)cc1 | – | –
> 64 | O=C1c2cc(-c3ccccc3)nn2CCN1Cc1ccccc1 | – | –
39.5 | O=C1c2cc(-c3ccc(Cl)cc3)nn2CCN1Cc1ccc(Cl)nc1 | inactive | –
